Assay outcomes deposited in PubChem BioAssay by several laboratories.
Shown are actives, neighbours in structure and some others; about 4.1% of the full set was active somewhere.
KCNK3 inh: human KCNK3 channel inhibition, primary screen | CHO-KCNK3 thallium flux, FluxOR fluorescence; active compounds read low | B-score at 10 µM | actives 0.84% (n = 340,000);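 active = B-score under library mean minus 4 SD, starting fluorescence ratio at most library mean plus 5 SD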;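 also: more negative B-score means stronger inhibition of thallium flux through KCNK3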
Target sequence (O14649 whole entry, looked up): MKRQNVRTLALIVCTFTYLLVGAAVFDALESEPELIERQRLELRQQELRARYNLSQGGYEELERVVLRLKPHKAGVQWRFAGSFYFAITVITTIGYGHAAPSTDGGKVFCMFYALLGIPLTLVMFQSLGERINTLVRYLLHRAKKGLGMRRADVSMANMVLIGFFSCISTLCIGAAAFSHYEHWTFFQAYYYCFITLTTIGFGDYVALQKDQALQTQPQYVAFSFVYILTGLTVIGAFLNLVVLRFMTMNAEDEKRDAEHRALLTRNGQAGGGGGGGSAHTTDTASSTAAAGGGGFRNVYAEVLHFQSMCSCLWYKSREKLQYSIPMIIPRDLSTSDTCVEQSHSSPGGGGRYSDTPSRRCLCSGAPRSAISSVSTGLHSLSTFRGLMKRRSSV
hERG rescue: hERG (human) protection from proarrhythmic block | Q12809 | CHO-hERG, FluxOR thallium flux, dofetilide IC70 present | activation (rescue from dofetilide block), less the hit threshold, % at 10 µM | actives 0.51% (n = 310,000) | AID 1511;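 active = activation above the mean of controls blocked by dofetilide plus 5 SD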;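 also: thallium influx through hERG after potassium depolarization seen as dye fluorescence rise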
KCNK9 inh: human KCNK9 channel inhibition | HEK293 KCNK9, FluxOR thallium flux fluorescence; active compounds read low | B-score at 10 µM | actives 1.2% (n = 310,000) | AID 488922;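 active = ratio B-score over 3 SD below the library mean, with starting fluorescence within 5 SD of its mean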;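 also: negative B-score means less thallium flux so channel inhibition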
KCNQ1 inh: human KCNQ1 channel inhibition | CHO-K1 KCNQ1, FluxOR thallium flux fluorescence; active compounds read high | P51787 | actives 1.3% (n = 310,000) | B-score at 10 µM;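 active = compounds whose thallium flux B-score, printed positive for inhibition, exceeds three library SD while starting fluorescence stays within three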;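 also: channel opened by potassium depolarization with thallium stimulus after 20 min compound exposure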
KCNQ1 pot: human KCNQ1 channel potentiation or activation; P51787; CHO-K1 KCNQ1, thallium flux FluxOR fluorescence; active compounds read high; B-score at 10 µM; actives 0.35% (n = 310,000); AID 2648;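 active = fluorescence ratio B-score, a plate-corrected score, at least three library SD, with initial intensity B-score within 5 SD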
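Doses: Single concentration per compound, DMSO matched to controls | Test system: KCNQ1-transfected CHO-K1 cells | Timing: 90 min dye loading and 20 min compound exposure, both at room temperature | Measured by: Kinetic FluxOR thallium fluorescence, 10-s 1-Hz baseline, 110-s post-stimulus read | Medium: Assay buffer with matched DMSO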
KCC2 mod: KCC2 (human) Cl- transport modulation; AID 1456; KCC2 cells, thallium flux FluoZin-2 fluorescence; B-score of Tl+ flux slope (higher = more flux/activation; lower = inhibition) at 10 µM; Q9H2X9; actives 2.2% (n = 190,000);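 active = thallium flux slope and its plate-corrected score both differing from the plate sample mean at a set confidence after two filtering rounds, in either direction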;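 also: slope of fluorescence scaled to starting intensity during 10 to 20 s after thallium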
KCC2 sec1: KCC2 (human) modulation, secondary assay | shares compounds with KCC2 mod | HEK293-KCC2, thallium flux, FluoZin2 fluorescence; active compounds read high | normalised thallium flux (F/F0 slope) at 10 µM | actives 15% (n = 3,700);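 active = thallium flux slope above the same plate's solvent-only control mean plus 3 SD; inconclusive = the two replicate wells disagree; inactive = no significant difference from solvent-only control wells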
KCC2 bumet counter: thallium flux persisting under bumetanide in KCC2 cells, counter-screen secondary assay; shares compounds with KCC2 mod; HEK293-KCC2 + bumetanide/ouabain, thallium flux FluoZin2; active compounds read high; normalized thallium flux at 10 µM; actives 49% (n = 3,700); AID 1714;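 active = thallium entry rate above the same plate's blocked-transporter control wells by more than 3 SD; inconclusive = the two repeat wells disagree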;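 also: raw slope of fluorescence over initial fluorescence between 10 and 20 s after thallium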
KCC2 sec2: confirmation of human KCC2 transport modulators. shares compounds with KCC2 mod. normalized thallium flux at 10 µM. actives 23% (n = 3,700). HEK293-KCC2, thallium flux FluoZin2 fluorescence; actives lie on both sides; F/F0 rise rate, 10–20 s post-thallium;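 active = thallium flux slope more than 3 SD above or below the plate's solvent-only control mean, mostly below; inconclusive = the two repeat wells disagreed; inactive = no significant shift from solvent-only controls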;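 also: raw slope with 0.1% DMSO as baseline and bumetanide as block control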
HEK293 Tl flux: parental HEK flux effect, counter-screen. shares compounds with KCC2 mod. HEK293 parental cells, thallium flux FluoZin2, ouabain; baseline-ratio fluorescence slope, 10–20 s after thallium. thallium flux rate (normalised fluorescence) at 10 µM. actives 46% (n = 3,700). AID 1716;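 active = thallium flux rate significantly above the same plate's solvent-only control wells, beyond their mean plus 3 SD; inconclusive = the two replicate wells gave conflicting results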
KCC2 retest ouab: confirmation of human KCC2 modulators with ouabain | shares compounds with KCC2 mod | actives 48% (n = 3,700) | raw Tl+ flux slope (below DMSO = inhibition, above = activation) at 10 µM | HEK293-KCC2, thallium flux FluoZin2 fluorescence; bidirectional: low = inhibitor, high = activator;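 active = thallium flux slope beyond 3 SD from same-plate DMSO control mean in most replicates, usually higher, sometimes lower; inconclusive = repeat tests gave conflicting results; inactive = no significant difference from controls in most replicates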;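 also: slope of initial-normalized fluorescence between seconds 10 and 20 after thallium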
HEK293 Tl flux2: acts in parental HEK cells, second KCC2 counter-screen; shares compounds with KCC2 mod; HEK293 parental, thallium flux FluoZin-2 fluorescence slope; thallium flux slope at 10 µM; actives 33% (n = 3,700);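 active = thallium flux slope above the same plate's solvent-control mean plus 3 SD in both duplicate wells; inconclusive = duplicate wells that disagreed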;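 also: run without ouabain in cells lacking the KCC2 cotransporter; slope of fluorescence scaled to its starting value between 10 and 20 s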
* hit, by the source's call; i = inactive; ? = inconclusive; nt = no result shown.

SMILES	KCNK3 inh	hERG rescue	KCNK9 inh	KCNQ1 inh	KCNQ1 pot	KCC2 mod	KCC2 sec1	KCC2 bumet counter	KCC2 sec2	HEK293 Tl flux	KCC2 retest ouab	HEK293 Tl flux2
O=C(NNC(=O)c1sc2ccccc2c1Cl)Nc1ccc(Cl)cc1	i	-10	i	i	i	-0.31	nt	nt	nt	nt	nt	nt
C=CCN1CCc2c(cc(O)c(O)c2Cl)C(c2ccccc2)C1 (stereo not drawn)	i	-7	i	i	i	-3*	0.0062	0.0053	0.029	0.0078	0.018	0.011
CN(C(=O)CSc1nc2ccccc2n1CCc1ccccc1)C1CCS(=O)(=O)C1 (stereo not drawn)	i	-4	i	i	i	9.5*	0.0072	0.015*	0.031	0.011*	?	0.014*
COc1cccc(CNC(=O)c2cc3oc4ccccc4c3n2C)c1OC	i	-6	i	i	i	7.5*	0.0091	0.0061	0.036	0.0044	0.02	0.012
CCOC(=O)c1sc(-c2cccc(C(F)(F)F)c2)nc1O	i	-1	i	i	i	8.1*	0.0071	0.015*	0.03	0.012*	?	0.014*
COc1cc(/C=C/c2ccc3c(Br)cc(Br)c(O)c3n2)ccc1O	i	4.7*	i	i	i	7.5*	0.011	0.013*	0.035	0.0091*	0.023	0.01
CCOc1ccccc1NC(=O)C(NCCN(C)C)c1ccccc1 (stereo not drawn)	i	-7	i	i	i	0.61	nt	nt	nt	nt	nt	nt
N#CCSc1nnc(COc2cccc3ccccc23)n1-c1cccc(Cl)c1	i	40*	i	i	i	7.6*	0.0072	?	0.03	0.0081	0.02	0.011
O=C(NCCO)/C(=C/c1ccc(Br)cc1)NC(=O)c1cccs1	i	-14	i	i	i	nt	0.0084	0.0068	0.03	0.0067	0.02	0.0098
O=C(NC(=S)Nc1ccc2oc(=O)ccc2c1)c1ccco1	i	-3	i	i	i	22*	0.0059	0.049*	0.044*	0.03*	0.046*	0.029*
CC(/C=N/n1c(COc2ccccc2)n[nH]c1=S)=C\c1ccco1	i	-5	i	i	i	121*	0.015*	0.17*	0.034	0.055*	0.046*	0.014*
COc1ccc(C(=O)Nc2nncs2)cc1S(=O)(=O)N1CC(c2ccccc2)CC1=O (stereo not drawn)	i	-4	i	i	i	nt	0.0063	0.0051	0.029	0.0075	?	0.011
C=C1C[C@]23C[C@@]1(O)CC[C@H]2[C@@]12C=C[C@H](O)[C@@](C)(C(=O)O1)[C@H]2[C@@H]3C(=O)O	i	nt	nt	nt	nt	nt	nt	nt	nt	nt	nt	nt
O=c1[nH]c(CSc2nc3ccccc3s2)nc2ccccc12	i	-9	i	i	i	1.3	nt	nt	nt	nt	nt	nt
S=c1nccc(-c2ccc3c(c2)CCO3)[nH]1	i	-8	i	i	i	4.6*	0.019	0.011*	0.033	0.013*	0.021*	0.016*
CCc1ccc(-n2c(=S)sc3c(=O)n(-c4ccccc4)c(SCC(=O)O)nc32)cc1	i	-1	i	i	i	nt	nt	nt	nt	nt	nt	nt
COc1ccc(C2(C)NC(=O)N(CC(=O)NC3(C#N)CCCCC3)C2=O)cc1 (stereo not drawn)	i	-5	i	i	i	nt	nt	nt	nt	nt	nt	nt
COc1cc(CNc2ncnc3c2[nH]c2ccc(C)cc23)cc(OC)c1	i	-13	i	i	i	0.45	nt	nt	nt	nt	nt	nt
CCOC(=O)C1=C2NC(=O)c3ccccc3N2C(=O)C1	i	-21	i	i	i	40*	0.014*	0.091*	0.037	0.037*	0.069*	0.018*
C=CCn1c(SCC(=O)N2CCCC2)nc2scc(-c3cccs3)c2c1=O	i	-12	i	i	i	nt	nt	nt	nt	nt	nt	nt
COc1cc2c(cc1NC(=O)CSc1ccccn1)oc1ccccc12	i	-9	-7.3*	i	i	-4.8*	0.008	0.0059	0.028	0.007	0.019	0.0085
COc1ccc(C(=O)Nc2ccc(N3CCN(Cc4ccccc4)CC3)cc2)cc1	i	-9	i	i	i	0.43	nt	nt	nt	nt	nt	nt
CC1CCCC(C)N1/N=C/c1cc(Br)cc(Br)c1O (stereo not drawn)	i	-9	i	i	i	0.58	nt	nt	nt	nt	nt	nt
CC1Cc2cc(/C=C3/SC(=S)NC3=O)ccc2O1 (stereo not drawn)	i	-5	i	i	i	81*	?	0.12*	0.05*	0.065*	0.087*	0.051*
O=C(CSc1nnc(-c2ccccc2)o1)N1CCc2ccccc2C1	i	-9	i	i	i	-3.4*	0.0061	0.0038	0.025*	?	0.013*	0.0098
Cc1ccc(S(=O)(=O)N2CCOCC2)cc1NC(=O)CNC(C)c1ccccc1 (stereo not drawn)	i	nt	nt	nt	nt	nt	nt	nt	nt	nt	nt	nt
Cc1nonc1NC(=O)CSc1nc(C2CCCCC2)nc2ccccc12	i	-7	i	i	i	-6.1*	?	0.0063	0.031	0.0072	0.015*	0.01
Cc1ccc(S(=O)(=O)NCC(=O)OCN2C(=O)c3ccccc3C2=O)cc1	nt	-8	i	i	i	-0.79	0.0093	0.006	0.032	0.0072	0.019	0.011
CC(C)COc1ccc(C(=O)N/C(=C/c2cccc([N+](=O)[O-])c2)C(=O)O)cc1	i	-13	i	i	i	0.018	nt	nt	nt	nt	nt	nt
S=C(Nc1ccccn1)NC1CCCCC1	i	-7	i	i	i	3.5*	0.0071	0.0063*	0.033	0.0085	0.021	0.011
